Laboratory results: paper PMC8489793 (ACS chemical biology, 2019)
“Also recorded” adds a separate entry of the source.

How the values were obtained:
[1] = tested on: primary mouse mammary epithelial cells (MECs) organoids; assay: 3D organoid model of normal mammary growth and branching morphogenesis; type: cell-based; details: for delay in branching morphogenesis: single agent; for organoids killed: 3D branching assay
In short: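 Primary mouse mammary epithelial cells embedded in Matrigel and stimulated to branch with FGF2. Test compound and/or ZnSO4, or vehicle, added from 48 h. At 144 h, organoids stained with Hoechst (nuclei), calcein AM (live) and SYTOX Orange (dead), then imaged.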

[2] = tested on: primary metastatic tumor cells derived from malignant pleural effusions (PEs) of breast cancer patients; details: 10 μM; PE cells; cited from earlier work
[3] = tested on: untransformed mouse MECs and MCF-10A cells, in comparison to MCF-7 cells; assay: intracellular Zn^2+ by FluoZin-3, comparison of zinc interactors; type: cell-based; details: 3 h, absence of exogenous Zn^2+
[4] = tested on: epidermal growth factor (EGF)-stimulated DNA synthesis; details: cited from earlier work
[5] = tested on: immortalized human mammary epithelial cells (hTERT-HMEC); details: 10 μM; cited from earlier work
[6] = tested on: MT1 and MT2 in renal and hepatic tissue; assay: RT-PCR of metallothionein expression in tissue of treated mice; type: in vivo; details: 100 mg/kg intraperitoneal, nontumor bearing FVB/NJ mice
In short: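 Nontumor-bearing FVB/NJ mice received 100 mg/kg test compound intraperitoneally or vehicle, and were sampled 3 or 24 h later. MT1 and MT2 expression in kidney and liver was measured by real-time PCR, normalised to β-actin and expressed relative to controls.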

[7] = tested on: MCF-7 cells; assay: cell death by propidium iodide staining and flow cytometry; type: cell-based, human; details: cotreatment with ZnSO4, within 24 h
In short: (§1)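 Cells treated 24 h with test compound combined with ZnSO4, then stained with propidium iodide and analysed by flow cytometry. Mean and SEM of three replicates, normalized to the control sample.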

[8] = tested on: cytosolic cathepsin in MCF-7 cells; assay: cytosolic cathepsin activity / cytoplasmic fractionation; type: cell-based, human
In short: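 Cells given test compound plus ZnSO4 for 6 h. Cytoplasmic cathepsin activity then measured with an enzymatic assay and expressed as mean activity relative to control. SEM of three experimental replicates.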

[9] = tested on: MCF-7 cells; assay: FluoZin-3 and LysoTracker colocalization; type: cell-based, human; details: ZNA (30 μM) and ZnSO4 (30 μM), 2 h
In short: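 Cells exposed 2 h to test compound (30 μM) and/or ZnSO4 (30 μM). Costained with FluoZin-3 (zinc), LysoTracker (lysosomes) and Hoechst, then imaged by fluorescence microscopy. Overlap of FluoZin-3 and LysoTracker signals quantified.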

[10] = tested on: MCF-10A cells; assay: intracellular Zn^2+ by FluoZin-3 and flow cytometry; type: cell-based, human
In short: (§2)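 Intracellular free Zn2+ measured by FluoZin-3 staining and flow cytometry after 1, 3, 24 or 48 h of treatment with test compound, with or without ZnSO4. For MCF-7, an extra 24 h arm included actinomycin D to block transcription. Mean and SEM of three replicates, compared with control.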

[11] = tested on: caspase 3/7, 8, or 9 activity in T47D, MDA-MB-231, and MCF-10A; assay: quantification of caspase activity; type: cell-based, human; details: 6 or 72 h
In short: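 Caspase activity quantified after 6 or 72 h exposure to test compound with ZnSO4; staurosporine used as positive control. Mean and SD of three replicates.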

[12] = tested on: cancer cells; assay: long-term colony formation after 24 h treatment; type: cell-based, human; details: 24 h treatment then 3 weeks without compound
In short: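 Cells were exposed to test compound for 24 h, then grown in compound-free medium for 21 days. Colonies were stained with crystal violet and quantified, and the mean and standard deviation of four replicates were reported.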

[13] = tested on: MCF-10A; assay: dose–response assay in untransformed mammary epithelial cell line; type: cell-based, human; details: 5 days
In short: (§3)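 Viability dose–response after 5 days of treatment in untransformed MCF-10A cells and in MCF-7, T47D and MDA-MB-231 breast cancer lines. Mean and SD of three replicates.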

[14] = tested on: metal trafficking genes in MCF-10A cells; assay: RT-PCR of metal trafficking gene induction; type: cell-based, human; details: ZNA 30 μM, 3 or 24 h, normalized to GAPDH
In short: (§4)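 Real-time PCR of metal trafficking gene induction after 3 or 24 h exposure to test compound at 30 μM, run in quadruplicate.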

[15] = tested on: metal trafficking genes in MCF-7 cells; assay: RT-PCR of metal trafficking gene induction; type: cell-based, human; details: ZNA 30 μM, 3 or 24 h, normalized to GAPDH
In short: as §4

[16] = tested on: MCF-10A and MCF-7 cells; assay: evaluation of focused library; type: cell-based, human; details: MCF-7 versus MCF-10A; listed as compound 4
In short: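 MCF-7 breast cancer and untransformed MCF-10A mammary epithelial cells were given a range of test compound concentrations to generate dose–response curves. MCF-7 EC50 was the mean of three replicates. ΔAUC was the difference in area under the curve between MCF-7 and MCF-10A.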

[17] = tested on: MCF-10A cells; assay: long-term colony formation after 24 h treatment; type: cell-based, human; details: 24 h treatment then 3 weeks without compound
In short: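 Cells treated 24 h, then cultured 21 days in compound-free medium. Surviving colonies stained with crystal violet and quantified. Mean and SD of four replicates.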

[18] = tested on: MCF-10A; assay: cell death by propidium iodide staining and flow cytometry; type: cell-based, human
In short: as §1

[19] = tested on: malignant pleural effusion cells (PE1005339); assay: 12-point dose–response assay in malignant pleural effusion cells; type: cell-based, human; details: PE1005339 tumor cells; 12-point dose–response; 4 days
In short: (§5)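 Dose–response after 4 days of treatment in immortalized primary human mammary epithelial cells (hTERT-HMEC) or in primary metastatic, chemoresistant breast cancer cells from a patient's malignant pleural effusion. A 12-point series is stated for the effusion cells. Mean and SD of three replicates.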

[20] = tested on: hTERT-HMEC; assay: dose–response assay in immortalized mammary epithelial cells; type: cell-based, human; details: therapeutic window; hTERT-HMEC per Figure 2C; 4 days
In short: as §5

[21] = tested on: MCF-10A cells; assay: cellular proliferation by EdU incorporation; type: cell-based, human; details: 6 h
In short: (§6)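 Proliferation measured as percent EdU incorporation after 6 h with test compound (30 μM) and/or ZnSO4 (30 μM). Mean and SEM of three experimental replicates; compared against control.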

[22] = tested on: MCF-7 cells; assay: total cellular Zn^2+ by ICP-AES; type: cell-based, human; details: 3 h, ZNA or ZNA/ZnSO4
In short: (§7)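 Total cellular zinc determined by inductively coupled plasma atomic emission spectroscopy after 3 h treatment with test compound alone or together with ZnSO4.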

[23] = tested on: PyMT primary tumor organoids; assay: 3D primary tumor organoid culture; type: cell-based; details: 144 h
In short: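 PyMT mouse tumor cells embedded as organoids in Matrigel and cultured 144 h. Test compound and/or ZnSO4, or vehicle, present from 48 h to the end. Final staining with Hoechst, calcein AM (live) and SYTOX Orange (dead), then imaged.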

[24] = tested on: MCF-7 cells; assay: intracellular Zn^2+ by FluoZin-3 and flow cytometry; type: cell-based, human
In short: as §2

[25] = tested on: MCF-10A cells; assay: total cellular Zn^2+ by ICP-AES; type: cell-based, human; details: cotreatment with Zn^2+
In short: as §7

[26] = tested on: MCF-10 and MCF-7 cell lines; assay: cell viability; type: cell-based, human
In short: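 Test compound combined with exogenously added transition metal ions. Viability read as cellular ATP content after 24 h of treatment. Mean and SEM of three replicates, each normalized to its respective control.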

[27] = tested on: MCF-7, T47D, and MDA-MB231 breast cancer cell lines; assay: dose–response assays in breast cancer cell lines; type: cell-based, human; details: malignant cell lines; 5 days
In short: as §3

[28] = tested on: transformed and untransformed cell types; type: cell-based; details: ZNA (30 μM) or clioquinol (30 μM) with ZnSO4; propidium iodide
[29] = tested on: PyMT mammary tumors; assay: transplanted PyMT mouse mammary tumor model; type: in vivo
In short: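 PyMT-expressing mouse mammary cells were transplanted into the fat pads of 3-week-old female FVB mice. Tumour-bearing mice were assigned to four groups for 21 days: test compound 100 mg/kg i.p. once daily, 25 mM ZnSO4 continuously in drinking water, both, or PBS i.p. once daily. Mice were euthanised at 2 cm tumour diameter, and Kaplan–Meier survival analysis was used.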

[30] = tested on: MCF-7 cells; assay: cellular proliferation by EdU incorporation; type: cell-based, human; details: 6 h
In short: as §6

[31] = tested on: transformed and untransformed cells; assay: cell viability; type: cell-based; details: 48 h; ATP quantification
[32] = tested on: a variety of cancer cell lines; details: read-out: IC50s; cited from earlier work

Molecule: O=S(=O)([O-])[O-].[Zn+2] [ZnSO4]
- delay in branching morphogenesis [1]: 24 h

Molecule: naamidine A
- decrease in cell viability [2]: 100%
- intracellular Zn^2+ levels (FluoZin-3) [3]: decreased or unchanged
- organoids killed ([1]; compound alone): 100%
- effect of exogenous ZnSO4 on cytotoxic effects in organoids ([1]; with exogenous ZnSO4): rescued the cytotoxic effects
- inhibition of EGF-stimulated DNA synthesis [4]: submicromolar
- decrease in cell viability [5]: 100%

Molecule: COc1ccc(-c2c(Cc3ccccc3)[nH]/c(=N\C(=O)c3ccccc3F)n2C)cc1 [ZNA, zinaamidole A]
- MT1 and MT2 expression versus control treated mice ([6]; 3 h): increased
- MT1 and MT2 expression ([6]; 24 h): decreased
- cell death [7]: > 80%
- cytosolic cathepsin activity ([8]; MCF-7, combination of ZNA and ZnSO4, 6 h): significant increase
- cytosolic cathepsins B, D, and L relative to untreated cells ([8]; MCF-7s, ZNA/ZnSO4, cytoplasmic fractionation): increase
- FluoZin-3 and LysoTracker overlap [9]: significant increase
- increase in intracellular Zn^2+ (FluoZin-3) ([10]; 48 h, no exogenous Zn^2+): 2 fold
- intracellular Zn^2+ level versus vehicle control (FluoZin-3) ([10]; cotreatment with Zn^2+): less than 10 fold
- caspase 3/7, 8, or 9 activity ([11]; ZNA alone, MDA-MB-231, MCF-10A): either minimal or not observed
- caspase 3/7, 8, or 9 activity ([11]; ZNA/ZnSO4, MDA-MB-231, MCF-10A): either minimal or not observed
- long-term proliferative potential (colonies) [12]: significantly affected long-term proliferative potential
- sensitivity (cell viability) [13]: reduced sensitivity
- metal trafficking gene expression [14]: 5 fold
- metal trafficking gene expression [15]: 75 fold
- potency and selectivity (EC50 in MCF-7, ΔAUC between MCF-7 and MCF-10A) [16]: significant increase in potency and selectivity; also recorded: greatest balance of potency and selectivity
- effect on long-term proliferative potential (colonies) [17]: greatly attenuated
- cell death ([18]; ZNA alone, 24 h): unaffected
- cell death ([18]; combination with ZnSO4, 24 h): unaffected
- organoids healthy with no visible extruding cells ([1]; combination ZNA/ZnSO4, 144 h): Greater than 60%
- organoids with either full or partial branching ([1]; combination ZNA/ZnSO4, 144 h): approximately 90%
- delay in branching morphogenesis [1]: 24 h
- EC50 [19]: 4.12 µM
- IC50 [20]: > 100 µM
- EdU incorporation ([21]; ZNA (30 μM)/ZnSO4 (30 μM)): only partially inhibiting
- EdU incorporation ([21]; ZNA alone 30 μM): only a partial reduction
- total cellular Zn^2+ (ICP-AES) [22]: increase in total cellular Zn^2+
- organoids with strong cell extrusion phenotype ([23]; ZNA-alone): about 70%
- organoids to which treatment was cytotoxic ([23]; ZNA/ZnSO4 cotreatment): over 80%
- intracellular Zn^2+ on cotreatment with Actinomycin D versus ZNA-alone ([24]; 24 h, with ACTD): statistically significant increase
- increase in FluoZin-3 fluorescence (intracellular Zn^2+) ([24]; 48 h, no exogenous Zn^2+): 13 fold
- intracellular Zn^2+ concentration (FluoZin-3) ([24]; in the presence of 30 μM Zn^2+, 3 h): 170 times
- total cellular Zn^2+ (ICP-AES) [25]: below detectable levels
- effect on cell viability in combination with Zn^2+ ([26]; MCF-10A and MCF-7, 24 h, ATP): highly synergistic and cancer selective
- effect on cell viability in cotreatment with Cu^2+ ([26]; MCF-10 and MCF-7, 24 h, ATP): nonselective cell death
- effect on cell viability with Ni, Co, and Mn compared to ZNA alone ([26]; broader series of metals): minimal changes in cell viability
- effect on cell viability in combination with Fe^2+ ([26]; untransformed and transformed cell lines, 24 h, ATP): relatively little effect
- cell viability [27]: decreased cell viability
- cytotoxic effect of combination with ZnSO4, time-course [28]: only observed in the transformed cell line
- survival versus control-treated or ZnSO4-only groups ([29]; ZNA 100 mg/kg i.p. once a day plus 25 mM ZnSO4 in drinking water, 21 days): significant survival advantage
- general toxicity, adverse reactions, body weight ([29]; ZNA 100 mg/kg i.p. once a day, 21 days): no general toxicity, adverse reactions, or decreases in body weight
- survival versus control-treated or ZnSO4-only groups ([29]; ZNA alone 100 mg/kg i.p. once a day for 21 days): significant survival advantage
- general toxicity, adverse reactions, body weight ([29]; combination of ZNA and ZnSO4, 21 days): no general toxicity, adverse reactions, or decreases in body weight
- EdU incorporation ([30]; ZNA (30 μM)/ZnSO4 (30 μM)): complete block
- EdU incorporation ([30]; ZNA alone 30 μM): only a partial reduction

Molecule: Oc1c(I)cc(Cl)c2cccnc12 [clioquinol]
- toxicity of combination with ZnSO4 [31]: toxic to both transformed and untransformed cells
- intracellular Zn^2+ levels (FluoZin-3) [3]: increase in intracellular Zn^2+
- organoids killed ([1]; compound alone): 100%
- organoids killed ([1]; with ZnSO4): 100%
- IC50 [32]: 5 to 50 µM
- cytotoxic effect of combination with ZnSO4, time-course [28]: cytotoxic toward all cell types tested
